Experimental data published in ChEMBL document CHEMBL1122426, “Radioiodine-labeled N,N-dimethyl-N'-(2-hydroxy-3-alkyl-5-iodobenzyl)-1,3-propanediamines for brain perfusion imaging” (J Med Chem, 1983).

How the values were obtained:
Rattus norvegicus [1] = assay: Biodistribution of I-125 labeled compound in rat lungs, 2 min after intravenous injection. value expressed in average % dose per organ; value may range from 15.7 to 18.7; assay type: ADME, organism-based, Lung; conditions: in vivo
Rattus norvegicus [2] = organism: Rattus norvegicus; assay: Effect of specific activity of compound on biodistribution in rats heart 1 hr after injection at the dose of 0.25 mg value expressed in average % dose per organ 0.69 to 0.74; assay type: ADME, organism-based; conditions: in vivo
Procedure, shortened: (§1)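 Rats received an intravenous injection of the I-125 labeled diamine with added unlabeled carrier (6.25, 2.5, 0.25 or 0.025 mg per dose). At 1 h, organs were counted. Percent dose per organ came from comparing tissue radioactivity with diluted aliquots of the injected dose. Values are the average and range of 3 rats. Brain/blood ratio was taken from % dose per gram, calculated using mean organ weights (brain 1.65 g; blood 18 g).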

[3] = Biodistribution of […] compound in a monkey heart. 1 hr after intravenous injection. the value expressed in%dose/organ; assay type: ADME, organism-based; conditions: simiiformes, in vivo
Procedure, shortened: (§2)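 Monkey sedated with ketamine and anesthetized with nembutal, then given ~100 μCi [125I] label (~7 mCi/mg) intravenously. Killed 1 h later by nembutal overdose. Organs dissected, weighed and counted. % dose per organ found against diluted injected-dose aliquots; % dose per gram also reported; brain/blood from per-gram values. Single animal.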

[4] = Biodistribution of [125I]- compound in a monkey liver. 1 hr after intravenous injection. the value expressed in %dose/gram; conditions: simiiformes, in vivo
[5] = Biodistribution of [125I]- compound in a monkey bone. 1 hr after intravenous injection. the value expressed in %dose/gram; conditions: simiiformes, in vivo
Rattus norvegicus [6] = organism: Rattus norvegicus; assay: Effect of specific activity of compound on biodistribution in rats liver 1 hr after injection at the dose of 2.5 mg value expressed in average % dose per organ; value may range from 17.1 to 20.7; assay type: ADME, organism-based; conditions: in vivo; procedure, shortened: as §1
Rattus norvegicus [7] = organism: Rattus norvegicus; assay: Effect of specific activity of compound on biodistribution in rats brain 1 hr after injection at the dose of 0.25 mg value expressed in average % dose per organ; value may range from 1.76 to 1.97; assay type: ADME, organism-based; conditions: in vivo; procedure, shortened: as §1
Rattus norvegicus [8] = organism: Rattus norvegicus; assay: Effect of specific activity of compound on biodistribution in rats blood 1 hr after injection at the dose of 0.25 mg value expressed in average % dose per organ; value may range from 0.83 to 0.92; assay type: ADME, organism-based; conditions: in vivo
Rattus norvegicus [9] = organism: Rattus norvegicus; assay: Effect of specific activity of compound on biodistribution in rats thyroid 1 hr after injection at the dose of 6.25 mg value expressed in average % dose per organ; value may range from 0.09 to 0.11; assay type: ADME, organism-based, Thyroid gland; conditions: in vivo; procedure, shortened: as §1
[10] = Biodistribution of [125I]- compound in a monkey kidneys. 1 hr after intravenous injection. the value expressed in %dose/gram; conditions: simiiformes, in vivo
Rattus norvegicus [11] = organism: Rattus norvegicus; assay: Effect of specific activity of compound on biodistribution in rats liver 1 hr after injection at the dose of 0.25 mg value expressed in average % dose per organ; value may range from 8.01 to 9.52; assay type: ADME, organism-based; conditions: in vivo; procedure, shortened: as §1
Rattus norvegicus [12] = organism: Rattus norvegicus; assay: Effect of specific activity of compound on biodistribution in rats muscle 1 hr after injection at the dose of 0.25 mg value expressed in average % dose per organ; value may range from 11.0 to 13.4; assay type: ADME, organism-based, Muscle tissue; conditions: in vivo; procedure, shortened: as §1
[13] = Biodistribution of [125I]- compound in a monkey spleen. 1 hr after intravenous injection. the value expressed in%dose/organ; conditions: simiiformes, in vivo
Rattus norvegicus [14] = organism: Rattus norvegicus; assay: Effect of specific activity of compound on biodistribution in rats brain after injection at the dose of 0.025 mg value expressed in average % dose per organ; value may range from 1.39 to 1.56; assay type: ADME, organism-based; conditions: in vivo; procedure, shortened: as §1
[15] = Biodistribution of [125I]- compound in a monkey liver. 1 hr after intravenous injection. the value expressed in %dose/organ; conditions: simiiformes, in vivo
[16] = Biodistribution of [125I]- compound in a monkey kidneys. 1 hr after intravenous injection. the value expressed in%dose/organ; conditions: simiiformes, in vivo
[17] = Biodistribution of [123I]- compound in a monkey brain. 1 hr after intravenous injection. the value expressed in %dose/organ; assay type: ADME, organism-based; conditions: simiiformes, in vivo
Rattus norvegicus [18] = organism: Rattus norvegicus; assay: Effect of specific activity of compound on biodistribution in rats brain to blood ratio after injection at the dose of 0.025 mg value expressed in % dose per gram ratio; assay type: ADME, organism-based; procedure, shortened: as §1
[19] = Biodistribution of [125I]- compound in a monkey brain to blood ratio 1 hr after intravenous injection. the value expressed in %dose/gram; conditions: simiiformes, in vivo
Rattus norvegicus [20] = assay: Biodistribution of I-125 labeled compound in rat lungs, 1 hr after intravenous injection. value expressed in average % dose per organ; value may range from 10.6 to 15.1; assay type: ADME, organism-based, Lung; conditions: in vivo
Rattus norvegicus [21] = organism: Rattus norvegicus; assay: Effect of specific activity of compound on biodistribution in rats brain 1 hr after injection at the dose of 6.25 mg value expressed in average % dose per organ; value may range from 1.95 to 2.70; assay type: ADME, organism-based; conditions: in vivo; procedure, shortened: as §1
Rattus norvegicus [22] = organism: Rattus norvegicus; assay: Effect of specific activity of compound on biodistribution in rats lungs 1 hr after injection at the dose of 0.25 mg value expressed in average % dose per organ; value may range from 12.0 to 20.3; assay type: ADME, organism-based, Lung; conditions: in vivo; procedure, shortened: as §1
Rattus norvegicus [23] = assay: Biodistribution of I-125 labeled compound in rat liver, 2 min after intravenous injection. value expressed in average % dose per organ; value may range from 7.90 to 10.6; assay type: ADME, organism-based; conditions: in vivo
Rattus norvegicus [24] = assay: Biodistribution of I-125 labeled compound in rat muscle, 1 hr after intravenous injection. value expressed in average % dose per organ; value may range from 8.99 to 14.4; assay type: ADME, organism-based, Muscle tissue; conditions: in vivo
Rattus norvegicus [25] = organism: Rattus norvegicus; assay: Effect of specific activity of compound on biodistribution in rats lungs 1 hr after injection at the dose of 2.5 mg value expressed in average % dose per organ; value may range from 5.89 to 8.67; assay type: ADME, organism-based, Lung; conditions: in vivo; procedure, shortened: as §1
Rattus norvegicus [26] = organism: Rattus norvegicus; assay: Distribution coefficient at pH 7.0 in rat; assay type: ADME, organism-based
Procedure, shortened: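 Octanol/buffer partition: I-125 labeled diamine mixed with 3 g each of 1-octanol and 0.1 M phosphate buffer at pH 7.0 or 7.4, vortexed 3× 1 min, centrifuged 5 min. Two 0.5 g samples of each layer counted. Value is cpm/g octanol over cpm/g buffer, usually repeated three times.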

Rattus norvegicus [27] = organism: Rattus norvegicus; assay: Effect of specific activity of compound on biodistribution in rats brain to blood ratio 1 hr after injection at the dose of 2.5 mg value expressed in % dose per gram ratio; assay type: ADME, organism-based; procedure, shortened: as §1
Rattus norvegicus [28] = assay: Biodistribution of I-125 labeled compound in rat brain to blood ratio, 1 hr after intravenous injection. value expressed in % dose per gram ratio; assay type: ADME, organism-based
Procedure, shortened: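 Rats given I-125 diamine iv; tissue activity at 2 min or 1 h compared with diluted injected-dose aliquots. % dose per gram approximated as % dose per organ divided by mean organ weight (brain 1.65 g; blood 18 g). Ratio taken from the per-gram values.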

[29] = Biodistribution of […] in a monkey thyroid. 1 hr after intravenous injection. the value expressed in %dose/gram; assay type: ADME, organism-based, Thyroid gland; conditions: simiiformes, in vivo; procedure, shortened: as §2
Rattus norvegicus [30] = organism: Rattus norvegicus; assay: Effect of specific activity of compound on biodistribution in rats thyroid 1 hr after injection at the dose of 0.25 mg value expressed in average % dose per organ; value may range from 0.17 to 0.19; assay type: ADME, organism-based, Thyroid gland; conditions: in vivo; procedure, shortened: as §1
Rattus norvegicus [31] = assay: Biodistribution of I-125 labeled compound in rat brain, 2 min after intravenous injection. value expressed in average % dose per organ; value may range from 1.71 to 1.95; assay type: ADME, organism-based; conditions: in vivo

Average dose per organ (Rattus norvegicus [1]): 16.9%
Average dose per organ (Rattus norvegicus [2]): 0.72%
Dose per organ [3]: 5.39%
Dose/g [4]: 0.149%
Dose/g [5]: 0.00168%
Average dose per organ (Rattus norvegicus [6]): 18.9%
Average dose per organ (Rattus norvegicus [7]): 1.84%
Average dose per organ (Rattus norvegicus [8]): 0.88%
Average dose per organ (Rattus norvegicus [9]): 0.1%
Dose/g [10]: 0.602%
Average dose per organ (Rattus norvegicus [11]): 8.54%
Average dose per organ (Rattus norvegicus [12]): 12.1%
Dose per organ [13]: 2.39%
Average dose per organ (Rattus norvegicus [14]): 1.47%
Dose per organ [15]: 19.7%
Dose per organ [16]: 16.1%
Dose per organ [17]: 3.18%
Ratio (Rattus norvegicus [18]): 17.6%
Ratio [19]: 17.5
Average dose per organ (Rattus norvegicus [20]): 11.7%
Average dose per organ (Rattus norvegicus [21]): 2.38%
Average dose per organ (Rattus norvegicus [22]): 15.2%
Average dose per organ (Rattus norvegicus [23]): 9.51%
Average dose per organ (Rattus norvegicus [24]): 11.9%
Average dose per organ (Rattus norvegicus [25]): 6.87%
Distribution coefficient (Rattus norvegicus [26]): 3.39
Ratio (Rattus norvegicus [27]): 37.3%
Ratio (Rattus norvegicus [28]): 19.7%
Dose/g [29]: 0.039%
Average dose per organ (Rattus norvegicus [30]): 0.17%
Average dose per organ (Rattus norvegicus [31]): 1.8%
SMILES: Cc1cc(I)cc(CNCCCN(C)C)c1O
